Laboratory results reported in ChEMBL document CHEMBL3853336, “Novel selective glucocorticoid receptor agonists (SEGRAs) with a covalent warhead for long-lasting inhibition” (Bioorg Med Chem Lett, 2016).

Key:
[1] = target: T1, Glucocorticoid receptor (Homo sapiens) (UniProt P04150); test: Displacement of [3H]-dexamethasone from GR receptor in human IM-9 cytosolic extracts at 100 nM preincubated for 6 hrs followed by washout and second incubation with [3H]-dexamethasone for 24 hrs relative to control
T1 sequence (whole entry): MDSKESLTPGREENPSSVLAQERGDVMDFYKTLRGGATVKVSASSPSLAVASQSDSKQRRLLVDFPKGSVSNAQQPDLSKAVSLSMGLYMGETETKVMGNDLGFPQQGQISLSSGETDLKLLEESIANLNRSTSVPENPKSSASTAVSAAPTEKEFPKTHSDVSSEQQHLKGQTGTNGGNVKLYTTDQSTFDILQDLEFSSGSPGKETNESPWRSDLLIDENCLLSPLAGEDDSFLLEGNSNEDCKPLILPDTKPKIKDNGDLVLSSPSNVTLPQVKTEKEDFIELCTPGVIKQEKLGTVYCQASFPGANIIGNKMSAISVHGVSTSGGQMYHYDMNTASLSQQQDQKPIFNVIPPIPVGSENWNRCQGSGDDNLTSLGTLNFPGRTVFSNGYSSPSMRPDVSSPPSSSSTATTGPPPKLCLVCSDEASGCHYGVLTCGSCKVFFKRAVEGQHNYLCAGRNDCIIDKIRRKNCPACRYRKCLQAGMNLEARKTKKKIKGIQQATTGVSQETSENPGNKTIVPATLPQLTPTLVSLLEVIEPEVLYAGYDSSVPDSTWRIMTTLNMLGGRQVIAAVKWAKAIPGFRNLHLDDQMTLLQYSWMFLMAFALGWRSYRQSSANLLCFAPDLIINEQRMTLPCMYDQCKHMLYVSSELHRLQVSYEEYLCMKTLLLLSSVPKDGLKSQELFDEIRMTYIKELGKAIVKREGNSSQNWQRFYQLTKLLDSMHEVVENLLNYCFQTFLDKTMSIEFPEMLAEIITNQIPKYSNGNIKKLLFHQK
Summary of the method: (§1)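 IM-9 cytosol (240 µg/assay) preincubated 6 h with ligand (100 nM, or 60 nM for cortisol). Unbound ligand was stripped with activated charcoal and centrifugation, then 3 nM [3H]-dexamethasone was added. Binding was read after 1, 2, 3, 4, 16 or 24 h of second incubation as % inhibition of control specific binding, in duplicate.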

[2] = target: T1, Glucocorticoid receptor (Homo sapiens); test: Displacement of [3H]-dexamethasone from GR receptor in human IM-9 cytosolic extracts using buffer solution without beta-mercaptoethanol at 100 nM preincubated for 6 hrs followed by washout and second incubation with [3H]-dexamethasone for 1 hr relative to control
Summary of the method: (§2)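 Repeat of the wash-out protocol in buffers free of β-mercaptoethanol, with a second batch of dexamethasone mesylate. IM-9 cytosol (240 µg/assay) preincubated 6 h at 100 nM (cortisol 60 nM), charcoal-stripped and centrifuged, then given 3 nM [3H]-dexamethasone. Binding was read before wash-out or at 1–24 h as % inhibition of control, in duplicate.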

[3] = target: T1, Glucocorticoid receptor (Homo sapiens); test: Displacement of [3H]-dexamethasone from GR receptor in human IM-9 cytosolic extracts using buffer solution without beta-mercaptoethanol at 100 nM preincubated for 6 hrs followed by washout and second incubation with [3H]-dexamethasone for 16 hrs relative to control; summary of the method: as §2
[4] = target: T1, Glucocorticoid receptor (Homo sapiens); test: Displacement of [3H]-dexamethasone from GR receptor in human IM-9 cytosolic extracts at 100 nM preincubated for 6 hrs followed by washout and second incubation with [3H]-dexamethasone for 16 hrs relative to control; summary of the method: as §1
[5] = target: T1, Glucocorticoid receptor (Homo sapiens); test: Displacement of [3H]-dexamethasone from GR receptor in human IM-9 cytosolic extracts using buffer solution without beta-mercaptoethanol at 100 nM preincubated for 6 hrs followed by [3H]-dexamethasone addition relative to control; summary of the method: as §2
[6] = target: T1, Glucocorticoid receptor (Homo sapiens); test: Displacement of [3H]-dexamethasone from GR receptor in human IM-9 cytosolic extracts at 100 nM preincubated for 6 hrs followed by washout and second incubation with [3H]-dexamethasone for 2 hrs relative to control; summary of the method: as §1
[7] = target: T1, Glucocorticoid receptor (Homo sapiens); test: Displacement of [3H]-dexamethasone from GR receptor in human IM-9 cytosolic extracts using buffer solution without beta-mercaptoethanol at 100 nM preincubated for 6 hrs followed by washout and second incubation with [3H]-dexamethasone for 24 hrs relative to control; summary of the method: as §2
[8] = target: T1, Glucocorticoid receptor (Homo sapiens); test: Displacement of [3H]-dexamethasone from GR receptor in human IM-9 cytosolic extracts using buffer solution without beta-mercaptoethanol at 100 nM preincubated for 6 hrs followed by washout and second incubation with [3H]-dexamethasone for 3 hrs relative to control; summary of the method: as §2
[9] = target: T1, Glucocorticoid receptor (Homo sapiens); test: Displacement of [3H]-dexamethasone from GR receptor in human IM-9 cytosolic extracts using buffer solution without beta-mercaptoethanol at 100 nM preincubated for 6 hrs followed by washout and second incubation with [3H]-dexamethasone for 4 hrs relative to control; summary of the method: as §2
[10] = target: T1, Glucocorticoid receptor (Homo sapiens); test: Displacement of [3H]-dexamethasone from GR receptor in human IM-9 cytosolic extracts at 100 nM preincubated for 6 hrs followed by washout and second incubation with [3H]-dexamethasone for 3 hrs relative to control; summary of the method: as §1
[11] = target: T1, Glucocorticoid receptor (Homo sapiens); test: Displacement of [3H]-dexamethasone from GR receptor in human IM-9 cytosolic extracts at 100 nM preincubated for 6 hrs followed by washout and second incubation with [3H]-dexamethasone for 1 hr relative to control; summary of the method: as §1
[12] = target: T1, Glucocorticoid receptor (Homo sapiens); test: Displacement of [3H]-dexamethasone from GR receptor in human IM-9 cytosolic extracts at 100 nM preincubated for 6 hrs followed by [3H]-dexamethasone addition relative to control
[13] = target: T1, Glucocorticoid receptor (Homo sapiens); test: Displacement of [3H]-dexamethasone from GR receptor in human IM-9 cytosolic extracts at 60 nM preincubated for 6 hrs followed by [3H]-dexamethasone addition relative to control
[14] = target: T1, Glucocorticoid receptor (Homo sapiens); test: Displacement of [3H]-dexamethasone from GR receptor in human IM-9 cytosolic extracts at 60 nM preincubated for 6 hrs followed by washout and second incubation with [3H]-dexamethasone for 2 hrs relative to control; summary of the method: as §1
[15] = target: T1, Glucocorticoid receptor (Homo sapiens); test: Displacement of [3H]-dexamethasone from GR receptor in human IM-9 cytosolic extracts at 60 nM preincubated for 6 hrs followed by washout and second incubation with [3H]-dexamethasone for 3 hrs relative to control; summary of the method: as §1
[16] = target: T1, Glucocorticoid receptor (Homo sapiens); test: Displacement of [3H]-dexamethasone from GR receptor in human IM-9 cytosolic extracts at 60 nM preincubated for 6 hrs followed by washout and second incubation with [3H]-dexamethasone for 24 hrs relative to control; summary of the method: as §1
[17] = target: T1, Glucocorticoid receptor (Homo sapiens); test: Displacement of [3H]-dexamethasone from GR receptor in human IM-9 cytosolic extracts using buffer solution without beta-mercaptoethanol at 60 nM preincubated for 6 hrs followed by [3H]-dexamethasone addition relative to control; summary of the method: as §2
[18] = target: T1, Glucocorticoid receptor (Homo sapiens); test: Displacement of [3H]-dexamethasone from GR receptor in human IM-9 cytosolic extracts at 60 nM preincubated for 6 hrs followed by washout and second incubation with [3H]-dexamethasone for 16 hrs relative to control; summary of the method: as §1
[19] = target: T1, Glucocorticoid receptor (Homo sapiens); test: Displacement of [3H]-dexamethasone from GR receptor in human IM-9 cytosolic extracts using buffer solution without beta-mercaptoethanol at 60 nM preincubated for 6 hrs followed by washout and second incubation with [3H]-dexamethasone for 24 hrs relative to control; summary of the method: as §2
[20] = target: T1, Glucocorticoid receptor (Homo sapiens); test: Displacement of [3H]-dexamethasone from GR receptor in human IM-9 cytosolic extracts at 60 nM preincubated for 6 hrs followed by washout and second incubation with [3H]-dexamethasone for 4 hrs relative to control; summary of the method: as §1
[21] = target: T1, Glucocorticoid receptor (Homo sapiens); test: Displacement of [3H]-dexamethasone from GR receptor in human IM-9 cytosolic extracts at 60 nM preincubated for 6 hrs followed by washout and second incubation with [3H]-dexamethasone for 1 hr relative to control; summary of the method: as §1
[22] = target: T1, Glucocorticoid receptor (Homo sapiens); test: Displacement of [3H]-dexamethasone from GR receptor in human IM-9 cytosolic extracts using buffer solution without beta-mercaptoethanol at 60 nM preincubated for 6 hrs followed by washout and second incubation with [3H]-dexamethasone for 16 hrs relative to control; summary of the method: as §2
[23] = target: T1, Glucocorticoid receptor (Homo sapiens); test: Displacement of [3H]-dexamethasone from GR receptor in human IM-9 cytosolic extracts at 100 nM preincubated for 6 hrs followed by washout and second incubation with [3H]-dexamethasone for 4 hrs relative to control; summary of the method: as §1
[24] = target: T1, Glucocorticoid receptor (Homo sapiens); test: Displacement of [3H]-dexamethasone from human GR receptor at 1 uM relative to control
Summary of the method: (§3)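 Human GR radioligand binding with soluble receptor from IM-9 cells and 1.5 nM [3H]-dexamethasone, with test ligand at 1 µM or 0.1 µM. Specific binding reported as % inhibition of control, in duplicate.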

[25] = target: T1, Glucocorticoid receptor (Homo sapiens); test: Displacement of [3H]-dexamethasone from human GR receptor at 0.1 uM relative to control; summary of the method: as §3
[26] = target: T1, Glucocorticoid receptor (Homo sapiens); test: Displacement of [3H]-dexamethasone from GR receptor in human IM-9 cytosolic extracts using buffer solution without beta-mercaptoethanol at 100 nM preincubated for 6 hrs followed by washout and second incubation with [3H]-dexamethasone for 2 hrs relative to control; summary of the method: as §2

Structure (SMILES)	inhibition [1] [%]	inhibition [2] [%]	inhibition [3] [%]	inhibition [4] [%]	inhibition [5] [%]	inhibition [6] [%]	inhibition [7] [%]	inhibition [8] [%]	inhibition [9] [%]	inhibition [10] [%]	inhibition [11] [%]	inhibition [12] [%]	inhibition [24] [%]	inhibition [25] [%]	other results
C[C@@H]1C[C@H]2[C@@H]3CCC4=CC(=O)C=C[C@]4(C)[C@@]3(F)[C@@H](O)C[C@]2(C)[C@@]1(O)C(=O)COS(C)(=O)=O	23	3	46	13	93	3	13	-2	3	7	7	93			
C[C@]12CCC(=O)C=C1CC[C@@H]1[C@@H]2[C@@H](O)C[C@@]2(C)[C@H]1CC[C@]2(O)C(=O)CO															inhibition [13]: 69%; inhibition [14]: 6%; inhibition [15]: 4%; inhibition [16]: 12%; inhibition [17]: 69%; inhibition [18]: 5%; inhibition [19]: -8%; inhibition [20]: -1%; inhibition [21]: 3%; inhibition [22]: 16%
C=CC(=O)Nc1ccc(Cl)c(C(=O)N(CC)CC(O)(CNC(=O)c2cnn(-c3ccc(F)cc3)c2N)C(F)(F)F)c1Cl (configuration not stated)			-5	31	74	17	-2		-10	24	21	74	96	74	inhibition [23]: 6%
CCN(CC(O)(CNC(=O)c1cnn(-c2ccc(F)cc2)c1N)C(F)(F)F)C(=O)c1c(Cl)ccc(NC(=O)CCl)c1Cl (configuration not stated)	2	-1	37	1	78		8	-6	0		-4	78	92	78	inhibition [26]: -8%
